# Screening results: PubChem BioAssay, Broad Institute
# SIRT5 inh: inhibitors of human sirtuin-5 desuccinylase; Q9NXA8; Purified SirT5, succinyl-peptide AMC, trypsin-coupled fluorescence; inhibition, % at 15 µM; 1.1% of 330,000 active; AID 652115; in the data active = inhibition above about 15%; inconclusive = no clear call, values can overlap the other calls
# Target sequence (Q9NXA8 whole entry, looked up): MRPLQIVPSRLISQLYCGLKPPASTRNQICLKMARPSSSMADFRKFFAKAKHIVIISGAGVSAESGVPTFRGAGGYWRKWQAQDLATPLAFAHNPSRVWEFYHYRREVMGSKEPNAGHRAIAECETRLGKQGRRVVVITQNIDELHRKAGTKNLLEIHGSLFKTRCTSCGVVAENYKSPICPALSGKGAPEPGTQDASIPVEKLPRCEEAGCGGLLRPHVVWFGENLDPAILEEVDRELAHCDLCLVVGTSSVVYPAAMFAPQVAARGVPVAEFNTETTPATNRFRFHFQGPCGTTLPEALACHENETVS
# DENV2 CPE: DENV2-induced cell death inhibition; DENV2-infected cells, cytopathic effect rescue, plate reader; CPE inhibition, % at 9.99 µM; 1.7% of 350,000 active; in the data active = CPE inhibition above about 20%, passing the limit was not always enough; inconclusive = no clear call, values can overlap the other calls; tested in BHK-21 cells
# E-selectin induc: induces E-selectin expression in human endothelial cells; P16581; HUVEC E-selectin immunofluorescence imaging; normalized: neutral wells 0, TNF-alpha wells 100; activation, % at 7.58 µM; 0.37% of 260,000 active;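 active = mean E-selectin-positive cell signal at least 10% of the positive control, reached in at least 60% of replicates, without over 20% cell loss; inconclusive = no rule given, readout overlaps actives, possibly toxicity-flagged; inactive = the rest, including those meeting only one limit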
#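 Read-out basis: % PE-positive cells; Test system: HUVEC primary endothelial cells; Technique: immunofluorescence imaging; Dosing: single-point compound dose.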
# Numbers stand for hits; i = inactive; ? = inconclusive; nt = no result given. This is a sample that favours compounds with a hit; in the whole collection about 2.8% have one here.
SMILES,SIRT5 inh,DENV2 CPE,E-selectin induc
COc1ccc2c3c([nH]c2c1)[C@@H](CO)N(C(=O)Nc1ccc(F)cc1)CC31CCN(S(=O)(=O)c2cn(C)cn2)CC1,i,i,i
CCCCCCc1ccc(OCC(=O)OC)cc1OCC(=O)OC,22.9,i,nt
COCC#Cc1ccc2c(c1)O[C@H](CN(C)C(=O)Nc1ccccc1F)[C@H](C)CN([C@@H](C)CO)S2(=O)=O,i,i,i
O=C(C[C@@H]1CC[C@@H]2[C@H](COC[C@@H](O)CN2C(=O)Nc2ccc(C(F)(F)F)cc2)O1)NC1Cc2ccccc2C1,i,i,i
C[C@@H]1CN([C@H](C)CO)S(=O)(=O)c2ccc(C#C[C@@H](C)O)cc2O[C@H]1CN(C)Cc1ccc(-c2ccccc2)cc1,30,i,i
CC(C)NC(=O)Nc1ccc2c(c1)C(=O)N([C@H](C)CO)C[C@@H](C)[C@H](CN(C)Cc1ccc(C(F)(F)F)cc1)O2,15.2,i,i
CCCNC(=O)C[C@H]1CC[C@@H]2[C@@H](COc3ccc(NC(=O)c4cccc(OC)c4)cc3C(=O)N2C)O1,i,?,i
COCC(=O)Nc1ccc2c(c1)[C@H]1C[C@H](CC(=O)NC3CCCCC3)O[C@H](CO)[C@H]1O2,i,i,i
CCCNC(=O)C(Cc1ccc(F)cc1)NC(=O)c1ccc(C#N)cc1 (centres undefined),nt,i,i
Nc1c(Cl)cc(-c2csc(N3CCCC3c3nc4cc(Cl)c(Cl)cc4n3CCCO)n2)cc1Cl (centres undefined),i,i,i
CC(C)OC(=O)N(C)C[C@@H]1OCc2cn(nn2)CCCC(=O)N([C@H](C)CO)C[C@@H]1C,i,84,i
Cc1ccc(S(=O)(=O)Nc2cccc3c2O[C@@H](CN(C)S(=O)(=O)c2ccc(Cl)cc2)[C@@H](C)CN([C@H](C)CO)C3=O)cc1,i,i,i
C[C@@H]1CN([C@@H](C)CO)C(=O)c2cc(C#Cc3ccccc3F)cnc2O[C@H]1CN(C)S(=O)(=O)c1ccccc1F,i,35,i
O=C1CCCCCCC(=O)[C@H](O)C[C@H](c2ccccc2)O1,i,50,i
CCN(CC)S(=O)(=O)c1cccc(C(=O)NCC2(N3CCOCC3)CCCCC2)c1,i,95,i
COc1ccc(CN(C)C[C@@H]2OCCCC[C@H](C)Oc3ccc(NC(=O)NC(C)C)cc3C(=O)N([C@H](C)CO)C[C@H]2C)cc1,i,i,i
COC(=O)c1ccc(-c2noc(CN(C)CCC3CCCCO3)n2)cc1 (centres undefined),i,i,nt
O=C(COc1ccccc1)Nc1ccc(CSc2ccccc2)cc1,i,nt,nt
CO[C@@H]1CN(C)C(=O)c2ccc(NC(=O)NC(C)C)cc2OC[C@H](C)N(C(=O)CC2CC2)C[C@@H]1C,i,i,i
O=C(C1CC1)N1CC[C@@H]2[C@H](CO)Nc3ccc(C#Cc4ccccc4F)cc3[C@@H]21,nt,i,i
C[C@@H]1CCCCO[C@@H](CN(C)S(=O)(=O)c2cccs2)[C@@H](C)CN([C@@H](C)CO)C(=O)c2cc(NS(=O)(=O)c3cn(C)cn3)ccc2O1,i,i,nt
C[C@@H]1CN([C@H](C)CO)C(=O)Cc2cc(NC(=O)C3CCCCC3)ccc2O[C@H]1CN(C)Cc1ccc(C(F)(F)F)cc1,i,i,i
C[C@H](O)C#Cc1ccc2c(c1)O[C@H](CN(C)Cc1ccc(-c3ccccc3)cc1)[C@H](C)CN([C@@H](C)CO)S2(=O)=O,27,i,i
CN(C)C(=O)c1ccc(-c2ccc([C@@H]3[C@H](CO)N4CCCCN(Cc5ccncc5)C[C@@H]34)cc2)cc1,i,i,i
Cc1noc(C)c1NC(=O)Nc1ccc2c(c1)CC(=O)N([C@H](C)CO)C[C@H](C)[C@H](CN(C)C(=O)NC1CCCCC1)O2,i,i,i
SMILES,SIRT5 inh,DENV2 CPE,E-selectin induc
CCOc1ccccc1NC(=O)COC(=O)C1CC(=O)N(c2c(C)cccc2C)C1 (centres undefined),19,i,nt
COc1cc([N+](=O)[O-])c(OC)cc1Nc1ccccc1C(=O)O,nt,i,i
C[C@H]1CN([C@@H](C)CO)C(=O)Cc2cc(NC(=O)C3CC3)ccc2O[C@H]1CN(C)S(=O)(=O)c1ccc(F)cc1,i,i,i
O=C(c1ccccc1F)N1CC[C@@H]2[C@H]1c1cc(C#Cc3ccccc3F)ccc1N[C@@H]2CO,i,i,i
C[C@H]1CCCCO[C@@H](CN(C)C(=O)Nc2ccc3c(c2)OCO3)[C@@H](C)CN([C@@H](C)CO)C(=O)c2cc(NC(=O)NC3CCCCC3)ccc2O1,nt,48,i
COc1ccc(NC(=O)N2CCCCN3[C@@H](CO)[C@@H](c4ccc(-c5ccccc5C)cc4)[C@@H]3C2)cc1,i,i,i
COC(=O)[C@H]1[C@H](CO)[C@H]2Cn3c(ccc(-c4ccc(F)cc4)c3=O)[C@H]2N1C(=O)C1CCC1,i,i,i
O=C(C[C@H]1CC[C@@H](NC(=O)Nc2ccc3c(c2)OCO3)[C@@H](CO)O1)NCc1ccc(Cl)cc1,i,i,i
COc1ccc(CN(C)C[C@H]2OCCCC[C@@H](C)Oc3ccc(NC(=O)NC4CCCCC4)cc3C(=O)N([C@H](C)CO)C[C@H]2C)cc1,18.7,i,i
C[C@H](CO)N1C[C@H](C)[C@H](CN(C)S(=O)(=O)c2ccccc2)Oc2ccc(NC(=O)Nc3ccc4c(c3)OCO4)cc2CC1=O,16.2,i,i
CO[C@H]1CN(C)C(=O)c2ccc(NC(=O)C3CC3)cc2OC[C@@H](C)N(C(=O)C2CCCCC2)C[C@H]1C,i,i,i
C[C@@H]1CN([C@@H](C)CO)C(=O)c2cc(Br)cnc2O[C@@H]1CN(C)C(=O)c1ccccn1,i,i,i
C[C@H](O)C#Cc1ccc2c(c1)O[C@H](CN(C)CC1CC1)[C@H](C)CN([C@@H](C)CO)S2(=O)=O,nt,nt,i
CS(=O)(=O)c1ccccc1C(=O)Nc1nc2ccccc2[nH]1,i,i,i
C[C@H](CO)N1C[C@H](C)[C@H](CN(C)Cc2ccc(-c3ccccc3)cc2)Oc2ccc(NC(=O)Nc3cccc4ccccc34)cc2C1=O,i,25.1,i
OC[C@@H]1[C@@H](c2ccc(-c3ccc(F)cc3)cc2)[C@H]2CN(Cc3ccncc3)CCCCN12,i,i,i
O=C(O)c1cccc(-c2ccc(/C=c3/sc4nc5ccccc5n4c3=O)o2)c1,29.6,i,nt
O=C(Cc1ccncc1)NCC[C@@H]1CC[C@H](NC(=O)C2CCCCC2)[C@H](CO)O1,i,i,i
Cc1cccc(-c2ccc([C@H]3[C@H](CO)N4CCCCN(S(=O)(=O)c5cccc(C)c5)C[C@@H]34)cc2)c1,18.8,i,i
CCc1ccc(Nc2n[n+](-c3ccccc3)c(-c3ccc(SC)cc3)s2)cc1,i,i,i
C[C@@H]1CN([C@H](C)CO)C(=O)Cc2cc(NS(=O)(=O)c3cccs3)ccc2O[C@H]1CN(C)Cc1ccc(C(=O)Nc2ccccc2N)cc1,i,38.9,i
C[C@@H]1CN([C@@H](C)CO)C(=O)c2cc(NS(=O)(=O)c3ccc(F)cc3)ccc2O[C@@H]1CN(C)Cc1ccc(Oc2ccccc2)cc1,i,i,i
COc1ccc2c3c([nH]c2c1)[C@H](CO)N(C(C)=O)CC31CN(Cc2cc(-c3ccccc3)on2)C1,i,i,i
